Measured values published in article PMC5339005 (International Journal of Nanomedicine, 2017).
Where a name gives a salt, the structure may show the parent alone. Square brackets hold non-standard residues; d marks the D form. Peptide text beside a SMILES is read from it. Sar = CNCC(=O)O

What was measured:
HCEpiC and ARPE-19 cells = assay: Gly-Sar cell viability by MTT assay; type: cell-based; settings: even at 10 mM; cells not stated at the place (Figure S6)
HCEpiC [1] = assay: Flow cytometry uptake mechanism with endocytic inhibitors, HCEpiC; type: cell-based, human; settings: inhibitor pre-incubated 30 min, nanocomposites 4 h
In short: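 HCEpiC were seeded at 10^5 cells/well in 12-well plates and grown 6 days, with medium refreshed every 2 days. FITC-labeled nanocomposites (2 μg/mL FITC) were then added for 4 h at 37°C. Cells were rinsed twice with cold DPBS, trypsinized, resuspended at 5×10^5–1×10^6 cells/mL and read by flow cytometry at 495/525 nm. Untreated cells served as control; n=3.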

ARPE-19 cells [2] = assay: Flow cytometry uptake mechanism with endocytic inhibitors, ARPE-19; type: cell-based; settings: inhibitor pre-incubated 30 min, nanocomposites 4 h
In short: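 ARPE-19 cells were seeded at 10^5 cells/well in 12-well plates and grown 5 days, with one medium change. FITC-labeled nanocomposites (4 μg/mL FITC) were then added for 4 h at 37°C in serum-free medium. Cells were rinsed with cold PBS, trypsinized and read by flow cytometry at 495/525 nm. Untreated cells served as control; n=3.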

[3] = In vitro drug release, dynamic dialysis method; type: physicochemical; settings: PBS pH 7.4, within 2 h
In short: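 Free drug solution or drug-loaded nanosheet suspension (1 mL, 50 μg drug) was placed in a dialysis bag (MWCO 8–14 kDa) in PBS pH 7.4 at 35°C±0.5°C, shaken at 400 rpm. Samples of 0.5 mL were taken at 10–720 min, filtered through 0.22 μm and replaced with fresh PBS. Drug was quantified by HPLC.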

HCEpiC [4] = assay: Cellular uptake, inverted fluorescence microscope, HCEpiC; type: cell-based, human; settings: 2 μg/mL FITC, 37°C, 1, 2 and 4 h
In short: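 HCEpiC were grown in poly-L-lysine-coated flasks (2 μg/cm2) in serum-free corneal epithelial medium with growth supplement, under 5% CO2 at 37°C. They were seeded at 5×10^4 cells/well in 24-well plates and grown 6 days, with medium refreshed every 2 days. Cells were exposed for 1, 2 and 4 h at 37°C to FITC-labeled test nanocomposites, free FITC or polymer–FITC control solution, at 2 μg/mL FITC. They were washed three times with DPBS and imaged by inverted fluorescence microscopy.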

ARPE-19 cells [5] = assay: Cellular uptake, inverted fluorescence microscope, ARPE-19; type: cell-based; settings: ARPE-19, 4 μg/mL FITC, 37°C, 1, 2 and 4 h
In short: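 ARPE-19 cells were grown in DMEM/F-12 with 10% FBS under 5% CO2 at 37°C. They were seeded at 5×10^4 cells/well in 24-well plates and grown 2 days. Cells were exposed for 1, 2 and 4 h at 37°C to FITC-labeled test nanocomposites, free FITC or polymer–FITC control solution (3.8×10−4% or 0.008% w/v polymer), at 4 μg/mL FITC. They were washed three times with PBS and imaged by inverted fluorescence microscopy.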

SMILES	Effect of inhibitor on cellular uptake of FITC-labeled nanocomposites vs control (HCEpiC [1])	Effect of inhibitor on cellular uptake of FITC-labeled nanocomposites vs control (ARPE-19 cells [2])	other results
CN(CC(=O)O)C(=O)CN [Gly-Sar] (H-Gly-[Sar]-OH)	–	–	Cytotoxicity (cell viability by MTT) (HCEpiC and ARPE-19 cells): no cytotoxicity
C[C@@H]1[C@H](O)[C@@H](C)/C=C/C=C/CC/C=C/C=C/C=C/C=C/C(O[C@H]2O[C@H](C)[C@@H](O)[C@H](N)[C@@H]2O)CC2O[C@](O)(CC(O)C(O)CCC(O)CC(O)CC(O)CC(=O)O[C@H]1C)CC(O)C2C(=O)O (stereo partly shown) [Nystatin, nystatin]	no significant influence	no significant influence	–
O=C([O-])c1cc(=O)c2c3nc4ccccc4oc-3cc(=O)c2[nH]1.[Na+] [PRN solution, Pirenoxine sodium]	–	–	Cumulative release of PRN [3]: ~ 100%
N=C(N)NC(=O)c1nc(Cl)c(N)nc1N [amiloride]	no effect	no effect	–
CN(C)CCCN1c2ccccc2Sc2ccc(Cl)cc21 [chlorpromazine, chlorpromazine hydrochloride]	significantly decreased	significantly decreased	–
O=C1OC2(c3ccc(O)cc3Oc3cc(O)ccc32)c2ccc(N=C=S)cc21 [free FITC, fluorescein isothiocyanate (FITC) isomer I]	–	–	Fluorescence of cells (cellular uptake) (HCEpiC [4]): negligible fluorescence; Fluorescence of cells (cellular uptake) (ARPE-19 cells [5]): negligible fluorescence
O=c1c(-c2ccc(O)cc2)coc2cc(O)cc(O)c12 [genistein]	no significant influence	no significant influence	–
OC[C@H]1O[C@@](CO)(O[C@H]2O[C@H](CO)[C@@H](O)[C@H](O)[C@H]2O)[C@@H](O)[C@@H]1O [hypertonic sucrose, sucrose]	significantly decreased	significantly decreased	–
[N-]=[N+]=[N-].[Na+] [sodium azide]	decreased	decreased	–
